Reference: ChEMBL document CHEMBL4257499, “Triazole-diindolylmethane conjugates as new antitubercular agents: synthesis, bioevaluation, and molecular docking” (Medchemcomm, 2018)
≈ marks a conversion by molar mass, not a printed value. Calls of active or inactive are those of the source. The rule behind the calls is not given here.

Assays:
[1] = test system: Mycobacterium tuberculosis; test: Antimycobacterial activity against dormant stage of Mycobacterium tuberculosis H37Ra ATCC 25177 at 3 to 30 ug/ml by XRMA relative to control; assay type: functional
Method in brief: (§1)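 Mtb H37Ra, from a -80 °C stock subcultured once in liquid medium, grown in M. pheli minimal medium (KH2PO4, trisodium citrate, MgSO4, asparagine, glycerol; pH 6.6) in 96-well plates. Primary screen at 30, 10 and 3 µg/mL. XTT reduction menadione read-out at 470 nm against cell-free blank. % inhibition = (control − compound)/(control − blank) × 100, with DMSO-vehicle wells as 100% growth. Duplicates.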

[2] = test system: Mycobacterium tuberculosis; test: Antimycobacterial activity against active stage of Mycobacterium tuberculosis H37Ra ATCC 25177 at 3 to 30 ug/ml by XRMA relative to control; assay type: functional; method in brief: as §1
[3] = test system: Mycobacterium tuberculosis; test: Antimycobacterial activity against dormant stage of Mycobacterium tuberculosis H37Ra ATCC 25177 by XRMA; assay type: functional, organism-based
Method in brief: (§2)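 Mtb H37Ra in M. pheli medium (pH 6.6) in 96-well plates. XTT reduction menadione read-out at 470 nm, with DMSO vehicle as 100% growth. MIC derived from the dose-response curve. Duplicates, average ± standard deviation.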

[4] = test system: Mycobacterium tuberculosis; test: Antimycobacterial activity against active stage of Mycobacterium tuberculosis H37Ra ATCC 25177 by XRMA; assay type: functional, organism-based; method in brief: as §2
Staphylococcus aureus = test: Antibacterial activity against Staphylococcus aureus NCIM 2010 at 3 ug/ml after 8 hrs relative to control; assay type: functional
Method in brief: (§3)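 Cultures grown to OD600 of 1, then set at 0.1 OD600 and exposed to compound at 3 µg/mL for 8 h at 37 °C. Ampicillin was the positive control. Activity is reported as % inhibition.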

Bacillus subtilis = test: Antibacterial activity against Bacillus subtilis NCIM 2079 at 3 ug/ml after 8 hrs relative to control; assay type: functional; method in brief: as §3

| Compound | Activity [1] | Activity [2] | IC50 [3] [µg/mL] | IC90 [3] [µg/mL] | IC50 [4] [µg/mL] | IC90 [4] [µg/mL] | Activity (Staphylococcus aureus) [%] | Activity (Bacillus subtilis) [%] |
| --- | --- | --- | --- | --- | --- | --- | --- | --- |
| Cc1ccc(-n2cc(C(c3c[nH]c4ccc(Br)cc34)c3c[nH]c4ccc(Br)cc34)nn2)cc1 | Active | Active | – | – | – | – | – | – |
| O=[N+]([O-])c1ccc(-n2cc(C(c3c[nH]c4ccc(Br)cc34)c3c[nH]c4ccc(Br)cc34)nn2)cc1 | >87.18% | >87.18% | 2.96 (≈ 5 µM) | > 30 | 14.8 (≈ 25 µM) | > 30 | – | – |
| CO[C@H]1/C=C/O[C@@]2(C)Oc3c(C)c(O)c4c(O)c(c(/C=N/N5CCN(C)CC5)c(O)c4c3C2=O)NC(=O)/C(C)=C\C=C\[C@H](C)[C@H](O)[C@@H](C)[C@@H](O)[C@@H](C)[C@H](OC(C)=O)[C@@H]1C [RIFAMPIN] | – | – | – | 0.8 (≈ 0.972 µM) | 0.02 (≈ 0.0243 µM) | 0.53 (≈ 0.644 µM) | – | – |
| COc1ccccc1-n1cc(C(c2c[nH]c3ccc(Br)cc23)c2c[nH]c3ccc(Br)cc23)nn1 | Active | Active | – | – | – | – | – | – |
| Clc1cccc(-n2cc(C(c3c[nH]c4ccc(Br)cc34)c3c[nH]c4ccc(Br)cc34)nn2)c1 | >87.18% | >87.18% | 0.12 (≈ 0.206 µM) | 9.84 (≈ 16.9 µM) | 0.22 (≈ 0.378 µM) | 13.5 (≈ 23.2 µM) | 71.77 | – |
| O=[N+]([O-])c1ccc(-n2cc(C(c3c[nH]c4ccccc34)c3c[nH]c4ccccc34)nn2)cc1 | Active | Active | – | – | – | – | – | – |
| O=[N+]([O-])c1ccccc1-n1cc(C(c2c[nH]c3ccc(Br)cc23)c2c[nH]c3ccc(Br)cc23)nn1 | >87.18% | >87.18% | 1 (≈ 1.69 µM) | 30 (≈ 50.7 µM) | 2.27 (≈ 3.83 µM) | > 30 | – | – |
| COc1ccc(-n2cc(C(c3c[nH]c4ccc(Br)cc34)c3c[nH]c4ccc(Br)cc34)nn2)cc1 | >88.22% | >88.22% | – | – | – | – | – | – |
| COc1ccccc1-n1cc(C(c2c[nH]c3ccccc23)c2c[nH]c3ccccc23)nn1 | Active | Active | – | – | – | – | – | – |
| c1ccc(-n2cc(C(c3c[nH]c4ccccc34)c3c[nH]c4ccccc34)nn2)cc1 | Active | Active | – | – | – | – | – | – |
| Clc1ccc(-n2cc(C(c3c[nH]c4ccc(Br)cc34)c3c[nH]c4ccc(Br)cc34)nn2)cc1 | >88.22% | >88.22% | – | – | – | – | – | >70 |
| CC(=O)Nc1ccc(-n2cc(C(c3c[nH]c4ccccc34)c3c[nH]c4ccccc34)nn2)cc1 | Active | Active | – | – | – | – | – | – |
| CC(=O)Nc1ccc(-n2cc(C(c3c[nH]c4ccc(Br)cc34)c3c[nH]c4ccc(Br)cc34)nn2)cc1 | >87.18% | >87.18% | 1 (≈ 1.65 µM) | 3 (≈ 4.96 µM) | 1.52 (≈ 2.52 µM) | 6.16 (≈ 10.2 µM) | – | >70 |
| O=[N+]([O-])c1cccc(-n2cc(C(c3c[nH]c4ccc(Br)cc34)c3c[nH]c4ccc(Br)cc34)nn2)c1 | >87.18% | >87.18% | 2.56 (≈ 4.32 µM) | > 30 | 6.25 (≈ 10.6 µM) | > 30 | – | >70 |
| Cc1ccc(-n2cc(C(c3c[nH]c4ccccc34)c3c[nH]c4ccccc34)nn2)cc1 | Active | Active | – | – | – | – | – | – |
| COc1ccc(-n2cc(C(c3c[nH]c4ccccc34)c3c[nH]c4ccccc34)nn2)cc1 | Active | Active | – | – | – | – | – | – |
| Clc1cccc(-n2cc(C(c3c[nH]c4ccccc34)c3c[nH]c4ccccc34)nn2)c1 | >87.18% | >87.18% | 0.37 (≈ 0.873 µM) | > 30 | 2.04 (≈ 4.81 µM) | > 30 | – | – |
| Brc1ccc2[nH]cc(C(c3cn(-c4ccccc4)nn3)c3c[nH]c4ccc(Br)cc34)c2c1 | >87.18% | >87.18% | 1.55 (≈ 2.83 µM) | 9.39 (≈ 17.2 µM) | 2.19 (≈ 4 µM) | 30 (≈ 54.8 µM) | – | >70 |
| O=[N+]([O-])c1ccccc1-n1cc(C(c2c[nH]c3ccccc23)c2c[nH]c3ccccc23)nn1 | Active | Active | – | – | – | – | – | – |
| Clc1ccc(-n2cc(C(c3c[nH]c4ccccc34)c3c[nH]c4ccccc34)nn2)cc1 | Active | Active | – | – | – | – | – | – |
